# Laboratory results as given in ChEMBL document CHEMBL1127659, “In vitro and in vivo activities of reduced-size antagonists of luteinizing hormone-releasing hormone” (J Med Chem, 1994).
# Where a SMILES comes first, the peptide text is derived from it. [ ]: non-standard residue; d: D form. The star is where a group is joined. Propanoyl(3-(4-F-phenyl)) = O=C(CCc1ccc(F)cc1)*; Propanoyl(3-(4-Cl-Ph)) = O=C(CCc1ccc(Cl)cc1)*; Desaminotyrosyl = O=C(CCc1ccc(O)cc1)*; d1Nal = N[C@H](Cc1cccc2ccccc12)C(=O)O; Lys(iPr) = CC(C)NCCCC[C@H](N)C(=O)O; NMeY = CN[C@@H](Cc1ccc(O)cc1)C(=O)O; Nicotinoyl = O=C(c1cccnc1)*
# Species on record: Rattus norvegicus
# Experiment: In vitro antagonistic potency against release of luteinizing hormone (LH) from cultured rat pituitary cells.
# Format: functional
# Details: Pituitary gland cell, read-out: pA2 (converted)
# Procedure, shortened: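 Cultured rat pituitary cells, agonist-stimulated LH release. pA2 is the negative log of the antagonist concentration that makes a 2-fold higher agonist concentration necessary to release LH. Compounds tested as TFA salts.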
row,Structure (SMILES),Kb [pM]
1,CCNC(=O)[C@@H]1CCCN1C(=O)[C@H](CCCN=C(N)N)NC(=O)[C@H](CC(C)C)NC(=O)[C@@H](Cc1c[nH]c2ccccc12)NC(=O)[C@H](Cc1ccc(O)cc1)NC(=O)[C@H](CO)NC(=O)[C@H](Cc1c[nH]c2ccccc12)NC(=O)[C@H](Cc1ccccc1)NC(C)=O,9550
2,CCNC(=O)[C@@H]1CCCN1C(=O)[C@H](CCCN=C(N)N)NC(=O)[C@H](CC(C)C)NC(=O)[C@@H](CCCCNC(=O)c1cccnc1)NC(=O)[C@H](Cc1ccc(O)cc1)N(C)C(=O)[C@H](CO)NC(=O)[C@@H](Cc1c[nH]c2ccccc12)NC(=O)CCc1ccc(F)cc1F,8.91
3,CCNC(=O)[C@@H]1CCCN1C(=O)[C@H](CCCN=C(N)N)NC(=O)[C@H](CC(C)C)NC(=O)[C@@H](Cc1c[nH]c2ccccc12)NC(=O)[C@H](Cc1ccc(O)cc1)N(C)C(=O)[C@H](CO)NC(=O)[C@@H](Cc1c[nH]c2ccccc12)NC(=O)CCc1ccc(F)cc1,7.08
4,CC(C)C[C@H](NC(=O)[C@@H](CCCCNC(=O)c1cccnc1)NC(=O)[C@H](Cc1ccc(O)cc1)N(C)C(=O)[C@H](CO)NC(=O)[C@@H](Cc1cccc2ccccc12)NC(=O)CCc1ccc(F)cc1)C(=O)N[C@@H](CCCCNC(C)C)C(=O)N1CCC[C@H]1C(=O)N[C@H](C)C(N)=O ({Propanoyl(3-(4-F-phenyl))}-[d1Nal]S[NMeY][dK](Nicotinoyl)L[Lys(iPr)]P[dA]-NH2),7.41
5,CCNC(=O)[C@@H]1CCCN1C(=O)[C@H](CCCN=C(N)N)NC(=O)[C@H](CC(C)C)NC(=O)[C@@H](Cc1c[nH]c2ccccc12)NC(=O)[C@H](Cc1ccc(O)cc1)NC(=O)[C@H](CO)NC(=O)[C@@H](Cc1c[nH]c2ccccc12)NC(=O)CCc1ccc(F)cc1F,14.1
6,CCNC(=O)[C@@H]1CCCN1C(=O)[C@H](CCCN=C(N)N)NC(=O)[C@H](CC(C)C)NC(=O)[C@@H](Cc1c[nH]c2ccccc12)NC(=O)[C@H](Cc1ccc(O)cc1)NC(=O)[C@H](CO)NC(=O)[C@H](Cc1c[nH]c2ccccc12)NC(=O)CCc1ccc(O)cc1 (Desaminotyrosyl-WSY[dW]LRP-NHEt),15500
7,CCNC(=O)[C@@H]1CCCN1C(=O)[C@H](CCCN=C(N)N)NC(=O)[C@H](CC(C)C)NC(=O)[C@@H](Cc1c[nH]c2ccccc12)NC(=O)[C@H](Cc1ccc(O)cc1)NC(=O)[C@H](CO)NC(=O)[C@H](Cc1c[nH]c2ccccc12)NC(=O)Cc1ccc(Cl)cc1,5500
8,CCNC(=O)[C@@H]1CCCN1C(=O)[C@H](CCCN=C(N)N)NC(=O)[C@H](CC(C)C)NC(=O)[C@@H](Cc1c[nH]c2ccccc12)NC(=O)[C@H](Cc1ccc(O)cc1)NC(=O)[C@H](CO)NC(=O)[C@@H](Cc1c[nH]c2ccccc12)NC(=O)Cc1ccc(C(F)(F)F)cc1,2630
9,CCNC(=O)[C@@H]1CCCN1C(=O)[C@H](CCCN=C(N)N)NC(=O)[C@H](CC(C)C)NC(=O)[C@@H](Cc1c[nH]c2ccccc12)NC(=O)[C@H](Cc1ccc(O)cc1)NC(=O)[C@H](CO)NC(=O)[C@@H](Cc1cccc2ccccc12)NC(=O)CCc1ccc(F)cc1,7.08
10,CCNC(=O)[C@@H]1CCCN1C(=O)[C@H](CCCN=C(N)N)NC(=O)[C@H](CC(C)C)NC(=O)[C@@H](Cc1c[nH]c2ccccc12)NC(=O)[C@H](Cc1ccc(O)cc1)NC(=O)[C@H](CO)NC(=O)[C@H](Cc1c[nH]c2ccccc12)NC(=O)Cc1ccccc1,5500
11,CCNC(=O)[C@@H]1CCCN1C(=O)[C@H](CCCN=C(N)N)NC(=O)[C@H](CC(C)C)NC(=O)[C@@H](CCCCNC(=O)c1cccnc1)NC(=O)[C@H](Cc1ccc(O)cc1)NC(=O)[C@H](CO)NC(=O)[C@H](Cc1c[nH]c2ccccc12)NC(=O)CCc1ccc(F)cc1,20900
12,CCNC(=O)[C@@H]1CCCN1C(=O)[C@H](CCCN=C(N)N)NC(=O)[C@H](CC(C)C)NC(=O)[C@@H](Cc1ccc(Cl)cc1)NC(=O)[C@H](Cc1ccc(O)cc1)NC(=O)[C@H](CO)NC(=O)[C@H](Cc1c[nH]c2ccccc12)NC(=O)CCc1ccc(F)cc1,8.91
13,CCNC(=O)[C@@H]1CCCN1C(=O)[C@H](CCCN=C(N)N)NC(=O)[C@H](CC(C)C)NC(=O)[C@@H](Cc1ccc(O)cc1)NC(=O)[C@H](Cc1ccc(O)cc1)NC(=O)[C@H](CO)NC(=O)[C@@H](Cc1c[nH]c2ccccc12)NC(=O)CCc1ccc(F)cc1,31.6
14,CCNC(=O)[C@@H]1CCCN1C(=O)[C@H](CCCN=C(N)N)NC(=O)[C@H](CC(C)C)NC(=O)[C@@H](Cc1c[nH]c2ccccc12)NC(=O)[C@H](Cc1ccc(O)cc1)NC(=O)[C@H](CO)NC(=O)[C@H](Cc1c[nH]c2ccccc12)NC(=O)c1cc2ccccc2[nH]1,17800
15,CCNC(=O)[C@@H]1CCCN1C(=O)[C@H](CCCN=C(N)N)NC(=O)[C@H](CC(C)C)NC(=O)[C@@H](Cc1c[nH]c2ccccc12)NC(=O)[C@H](Cc1ccc(O)cc1)NC(=O)[C@H](CO)NC(=O)[C@H](Cc1c[nH]c2ccccc12)NC(=O)CCc1cccc(F)c1,891
16,CCNC(=O)[C@@H]1CCCN1C(=O)[C@H](CCCN=C(N)N)NC(=O)[C@H](CC(C)C)NC(=O)[C@@H](Cc1c[nH]c2ccccc12)NC(=O)[C@H](Cc1ccc(O)cc1)NC(=O)[C@H](CO)NC(=O)[C@H](Cc1c[nH]c2ccccc12)NC(=O)CCc1ccc(C(F)(F)F)cc1,955
17,CC(C)C[C@H](NC(=O)[C@@H](CCCCNC(=O)c1cccnc1)NC(=O)[C@H](Cc1ccc(O)cc1)N(C)C(=O)[C@H](CO)NC(=O)[C@@H](Cc1cccc2ccccc12)NC(=O)CCc1ccc(F)cc1)C(=O)N[C@@H](CCCCNC(C)C)C(=O)N1CCC[C@H]1C(N)=O,6.92
18,CCNC(=O)[C@@H]1CCCN1C(=O)[C@H](CCCN=C(N)N)NC(=O)[C@H](CC(C)C)NC(=O)[C@@H](Cc1c[nH]c2ccccc12)NC(=O)[C@H](Cc1ccc(O)cc1)NC(=O)[C@H](CO)NC(=O)[C@H](Cc1c[nH]c2ccccc12)NC(=O)CCc1ccc(F)cc1,589
19,CCNC(=O)[C@@H]1CCCN1C(=O)[C@H](CCCN=C(N)N)NC(=O)[C@H](CC(C)C)NC(=O)[C@@H](Cc1ccc(O)cc1)NC(=O)[C@H](Cc1ccc(O)cc1)NC(=O)[C@H](CO)NC(=O)[C@H](Cc1c[nH]c2ccccc12)NC(=O)CCc1ccc(F)cc1,12600
20,CCNC(=O)[C@@H]1CCCN1C(=O)[C@H](CCCN=C(N)N)NC(=O)[C@H](CC(C)C)NC(=O)[C@@H](Cc1c[nH]c2ccccc12)NC(=O)[C@H](Cc1ccc(O)cc1)NC(=O)[C@H](CO)NC(=O)[C@@H](Cc1ccc(O)cc1)NC(=O)CCc1ccc(Cl)cc1 ({Propanoyl(3-(4-Cl-Ph))}-[dY]SY[dW]LRP-NHEt),83.2
21,CCNC(=O)[C@@H]1CCCN1C(=O)[C@H](CCCN=C(N)N)NC(=O)[C@H](CC(C)C)NC(=O)[C@@H](Cc1c[nH]c2ccccc12)NC(=O)[C@H](Cc1ccc(O)cc1)NC(=O)[C@H](CO)NC(=O)[C@H](Cc1c[nH]c2ccccc12)NC(=O)CCc1ccccc1F,447
22,CCNC(=O)[C@@H]1CCCN1C(=O)[C@H](CCCN=C(N)N)NC(=O)[C@H](CC(C)C)NC(=O)[C@@H](Cc1c[nH]c2ccccc12)NC(=O)[C@H](Cc1ccc(O)cc1)NC(=O)[C@H](CO)NC(=O)[C@H](Cc1ccc(O)cc1)NC(=O)CCc1ccc(Cl)cc1 ({Propanoyl(3-(4-Cl-Ph))}-YSY[dW]LRP-NHEt),851
23,CCNC(=O)[C@@H]1CCCN1C(=O)[C@H](CCCN=C(N)N)NC(=O)[C@H](CC(C)C)NC(=O)[C@@H](Cc1c[nH]c2ccccc12)NC(=O)[C@H](Cc1ccc(O)cc1)NC(=O)[C@H](CO)NC(=O)[C@@H](Cc1c[nH]c2ccccc12)NC(=O)CCc1ccc(F)c(F)c1,35.5
